From ChEMBL document CHEMBL3864187, “Discovery and Characterization of a Peptoid with Antifungal Activity against Cryptococcus neoformans” (ACS Med Chem Lett, 2016) come the findings set out here.

Converted amounts (≈) assume the structure as drawn. The source made the active and inactive calls. Where a SMILES comes first, the peptide text is derived from it. [ ]: non-standard residue; d: D form. NFurfurylGly = O=C(O)CNCc1ccco1; Gly(N(CH2)3NH2) = NCCCNCC(=O)O; Nphe = O=C(O)CNCc1ccccc1 Bounds are passed on as bounds.

The IC50 is the concentration that gives 50% inhibition. The MIC is the lowest concentration found to suppress growth.

Series [1] is described as follows: Cytotoxicity against human HPL1A cells at 6.3 ug/ml measured after 48 hrs by MTT assay. The series is classed as toxicity, cell-based. In outline: (§1)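 Cells were exposed to peptoid across 800 to 3.1 μg/mL. IC50 is defined as the concentration giving 50% growth inhibition. Cytotoxicity was also scored at 6.3 μg/mL within this range.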
On the technique in general: Formazan colour is commonly taken as a measure of viable cells.

The nature of series [2]: Metabolic stability in human serum assessed as compound degradation at 0.1 mg/mL measured after 48 hrs by RP-HPLC analysis. Format: ADME.
Series [3] can be described thus: Cytotoxicity against mouse NIH/3T3 cells measured after 48 hrs by MTT assay. Format: toxicity, NIH3T3. In outline: as §1
Series [4] concerns Cryptococcus neoformans. The series is described as follows: Antifungal activity against Cryptococcus neoformans serotype A clinical isolate B18 after 72 hrs by PrestoBlue staining based broth dilution method. The series is classed as functional. To be noted: isolate B18, 72 h. In outline: (§2)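 Standard broth dilution MIC assay run in triplicate samples with 72 h incubation. The MIC is the lowest concentration inhibiting growth. An IC50 (50% inhibitory concentration) is also derived from the same assay.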

Series [5] is described as follows: Antifungal activity against Cryptococcus neoformans serotype D clinical isolate AD 12-27 after 72 hrs by PrestoBlue staining based broth dilution method. The series is classed as functional, Cryptococcus deneoformans. In outline:
as §2

Series [6] in a line: Hemolytic activity against human erythrocytes at 6.3 ug/ml measured after 1 hr by spectrophotometric method. To be noted: erythrocyte. Format: cell-based. In a few lines: (§3)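 Human erythrocytes were exposed to peptoid across 800 to 3.1 μg/mL. HC10 is defined as the concentration lysing 10% of erythrocytes. Lysis was also scored at 6.3 μg/mL.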
Series [7] in a line: Antifungal activity against Cryptococcus neoformans serotype D clinical isolate AD 12-30 after 72 hrs by PrestoBlue staining based broth dilution method. Format: functional, Cryptococcus deneoformans. In outline:
as §2
(Dilution methods test growth across graded concentrations, often in twofold steps.)

Series [8] can be described thus: Selectivity index, ratio of HC10 for human erythrocytes to MIC for Cryptococcus neoformans serotype A H99S. In a few lines:
(§4)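 Mammalian toxicity tested at 800 to 3.1 μg/mL. IC50 (50% growth inhibition) was measured in NIH/3T3, HepG2 and HPL1A cells, and HC10 (10% lysis) in human erythrocytes. Each value was divided by the broth-dilution MIC against H99S.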

The nature of series [9]: Selectivity index, ratio of IC50 for human HPL1A cells to MIC for Cryptococcus neoformans serotype A H99S. In a few lines: as §4
Series [10] in a line: Selectivity index, ratio of IC50 for mouse NIH/3T3 cells to MIC for Cryptococcus neoformans serotype A H99S. In a few lines: as §4
Series [11] in a line: Cytotoxicity against human HepG2 cells at 6.3 ug/ml measured after 48 hrs by MTT assay. The following applies: hepg2, 48 h. The series is classed as toxicity, cell-based. In outline:
as §1

Series [12] is described as follows: Selectivity index, ratio of IC50 for human HepG2 cells to MIC for Cryptococcus neoformans serotype A H99S. In a few lines: as §4
A short description of series [13]: Cytotoxicity against human HPL1A cells measured after 48 hrs by MTT assay. The series is classed as toxicity, cell-based. In a few lines:
as §1

The test system of series [14] is Cryptococcus neoformans. The series can be described thus: Fungicidal activity against Cryptococcus neoformans serotype A H99S at =>6.3 ug/mL measured after 72 hrs by broth dilution method. The series is classed as functional. The following applies: Cryptococcus neoformans var. grubii H99S. In a few lines: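 Broth MIC assay over a range of peptoid concentrations with 72 h incubation. Triplicate wells are pooled, washed with PBS to remove drug and spotted onto YPD agar. Fungicidal activity means no colony regrowth; recovery of colonies means fungistatic only.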

Series [15] relates to Cryptococcus neoformans. The series is described as follows: Antifungal activity against Cryptococcus neoformans serotype A clinical isolate B24 after 72 hrs by PrestoBlue staining based broth dilution method. The series is classed as functional. The following applies: isolate B24, 72 h. In a few lines: as §2
For a further series, the species on record is Mus musculus. The series can be described thus: Cytotoxicity against mouse NIH/3T3 cells at 6.3 ug/ml measured after 48 hrs by MTT assay. Format: toxicity, cell-based. The following applies: nih3t3, 48 h. In outline:
as §1

Series [16] in a line: Cytotoxicity against human HepG2 cells measured after 48 hrs by MTT assay. Format: toxicity, cell-based. In a few lines:
as §1

The nature of series [17]: Antifungal activity against Cryptococcus neoformans serotype A H99S assessed as inhibition of colony growth measured after 72 hrs by PrestoBlue staining based broth dilution method. The following applies: for MIC: Cryptococcus neoformans var. grubii H99S. Format: functional, Cryptococcus neoformans var. grubii H99S. In outline: (§5)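 Standard broth dilution of the synthesized, HPLC-purified peptoid against C. neoformans in a triplicate-sample format with 72 h incubation; MIC is the lowest concentration that inhibits growth.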

Series [18] can be described thus: Antifungal activity against Cryptococcus neoformans serotype D ATCC 24067 after 72 hrs by PrestoBlue staining based broth dilution method. The series is classed as functional, Cryptococcus deneoformans. In outline:
as §5

Series [19] is described as follows: Cytotoxicity against human erythrocytes assessed as hemolysis measured after 1 hr by spectrophotometric method. The series is classed as toxicity, cell-based. To be noted: erythrocyte. In a few lines: as §3

Turning to `CCCCCCCCCCCCCNCC(=O)N(CCCCN)CC(=O)N(CC(N)=O)Cc1ccco1`, the Activity result (in series [1]; in [6]; in [11]; in the series filed under Mus musculus) was “Non-Toxic” in each case. Also, the Stability result in series [2] is “Stable”. In addition, the IC50 at 48 h in series [3] is 48.6 to 50.3 µg/mL (≈ 93.1 to 96.4 µM); in [13], 36.3 µg/mL (≈ 69.6 µM); in series [16], 43.6 to 56.2 µg/mL (≈ 83.6 to 108 µM). Further, the IC50 with Cryptococcus neoformans [4] is 12.2 µg/mL (≈ 23.4 µM); in series [5], 4 µg/mL (≈ 7.67 µM); in series [7] it was 6.9 µg/mL (≈ 13.2 µM); in the series on Cryptococcus neoformans [15], 10.7 µg/mL (≈ 20.5 µM); in series [17], 0.68 µg/mL (≈ 1.3 µM); in series [18] it was 3.9 µg/mL (≈ 7.47 µM). For the same compound, the MIC is 25 µg/mL (≈ 47.9 µM) in the series on Cryptococcus neoformans [4]; 25 µg/mL (≈ 47.9 µM) in [5] (Cryptococcus deneoformans); 25 µg/mL (≈ 47.9 µM) in series [7] (Cryptococcus deneoformans); 12.5 µg/mL (≈ 24 µM) against Cryptococcus neoformans [15]; 6.3 µg/mL (≈ 12.1 µM) in [17]; 6.3 µg/mL (≈ 12.1 µM) in series [18] (Cryptococcus deneoformans). For the same compound, the “Selectivity Index” value in series [8] stood at 11; in [9] it was 6; in [10] it was 8; in [12], 9. In addition, in the series with Cryptococcus neoformans [14], the result was Active. The HC10 in series [19] worked out at 68.7 µg/mL.
Consider `NCCCN(CC(=O)N(CC(=O)N(CC(N)=O)Cc1ccco1)Cc1ccccc1)C(=O)CN(Cc1ccccc1)C(=O)CNCc1ccccc1` (H-[Nphe][Nphe][Gly(N(CH2)3NH2)][Nphe][NFurfurylGly]-NH2), for which, in series [17], the MIC was above 200 µg/mL.
